# In the library only some 3.2% were active in any assay of this set; here they are far more common.
# TRPN1 ag = zebrafish TRPN1 channel agonists, primary screen, cell-based, HEK293, calcium fluorescence | transient receptor potential cation channel N1 (TRPN1/NompC), Danio rerio | HEK293 zebrafish TRPN1-YFP, Fluo-8 calcium fluorescence; 100% = response to 87 µM carbachol | activation, % at 3 µM | hit rate 0.18% among 220,000;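 active = activation above its plate's cutoff, the mean activation of test wells on that plate plus 3 SD, cut at about 19% in these data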;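 also: 0% = DMSO alone and 100% = 87 µM carbachol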
#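 Material: zebrafish TRPN1-YFP in HEK293 cells; Doses: single test compound dose, 3 µM nominal, 0.3% DMSO; Timing: dye loading 1 h at 37 °C, then 30 min room temperature; Technique: intracellular calcium fluorescence with Fluo-8; Benchmarks: high carbachol 87 µM, low DMSO alone.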
# OX1R antag-1 = OX1R (HCRTR1) antagonists, primary screen, fluorescence, CHO/OX1R cells, Fluo-8 calcium, orexin A. Orexin/Hypocretin receptor type 1 (Homo sapiens), O43613. Fluo-8 calcium fluorescence. inhibition, % at 5 µM. hit rate 0.43% among 330,000. AID 434989, 2010;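 active = inhibition above its plate's threshold, mean inhibition of all tested compounds on the plate plus 3 SD, cut at about 37% in these data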;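 also: 0% = orexin A challenge wells and 100% = SB-334867-A antagonist wells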
# Target sequence (O43613 whole entry, looked up): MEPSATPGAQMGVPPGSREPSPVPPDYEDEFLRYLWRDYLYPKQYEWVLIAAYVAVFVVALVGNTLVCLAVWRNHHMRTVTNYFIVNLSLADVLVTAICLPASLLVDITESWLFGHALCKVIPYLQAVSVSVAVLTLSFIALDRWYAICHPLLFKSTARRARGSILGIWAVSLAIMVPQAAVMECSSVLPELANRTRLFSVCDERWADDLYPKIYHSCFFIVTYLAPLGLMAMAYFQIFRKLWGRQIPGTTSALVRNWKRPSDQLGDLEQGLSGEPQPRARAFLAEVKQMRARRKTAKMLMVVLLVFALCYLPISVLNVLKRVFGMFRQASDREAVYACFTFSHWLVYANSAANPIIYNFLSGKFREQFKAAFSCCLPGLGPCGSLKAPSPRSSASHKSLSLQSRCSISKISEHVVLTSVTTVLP
# TRPML3 agonist = human TRPML3 channel agonists, primary screen, cell-based, HEK293 TRPML3-YFP, Fluo-8 calcium fluorescence, 3 µM | hit rate 0.29% among 220,000 | Mucolipin-3 (Homo sapiens), Q8TDD5 | AID 1448, 2008 | activation, % at 3 µM | 100% = the carbachol control signal;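 active = activation above its plate's cutoff, the mean activation of the plate's test wells plus 3 SD, cut at about 12% in these data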;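 also: 0% = DMSO only wells and 100% = carbachol wells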
#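 system = HEK293 cells stably carrying human TRPML3-YFP | doses = one concentration, 3 µM nominal, 0.3% DMSO | timing = dye loading 1 h 37 °C then 30 min ambient, 125 s read | detection = Fluo-8 calcium dye fluorescence, ex 470-495, em 515-575 nm | benchmarks = high control carbachol 87 µM, low control DMSO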
# CHO parental Ca = ATP-evoked calcium signal inhibitors, parental CHO, primary screen, counter-screen for OX1R antagonist project, cell-based, fluorescence, Fluo-8 calcium dye; parental CHO-K1, ATP-induced calcium, Fluo-8 fluorescence; inhibition, % at 5.6 µM; hit rate 0.63% among 330,000;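 active = inhibition above that plate's mean sample inhibition plus 3 SD, cut at about 26% in these data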;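 also: 0% = ATP-challenged DMSO wells and 100% = DMSO wells without ATP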
#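 Assay system – parental CHO cells · Reagent – ATP stimulus · Detection – intracellular calcium via Fluo-8 no-wash fluorescent dye · Evaluation – percent inhibition of ATP-evoked calcium rise, normalized to controls · Controls – ATP wells versus no-ATP DMSO wells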
# OX1R antag-2 = antagonists of human orexin 1 receptor (OX1R). Orexin/Hypocretin receptor type 1 (Homo sapiens), O43613. inhibition, % at 6.6 µM. hit rate 1.8% among 330,000. OX1R-expressing cells, FRET antagonist read-out; in the data active = inhibition mostly above about 38%, no sharp cut-off; inactive = mostly below about 40%;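 also: 0% = agonist challenge alone and 100% = reference antagonist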
# GPR7 antag = GPR7 receptor antagonists, primary screen, cell-based, fluorescence, single concentration; Neuropeptides B/W receptor type 1 (Homo sapiens), P48145; GPR7-expressing cells, fluorescence antagonist assay; inhibition, % at 4.4 µM; hit rate 1.1% among 290,000; in the data active = inhibition above about 16%, passing the limit was not always enough;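 also: cells stimulated with the agonist NPW; 0% = agonist with vehicle and 100% = vehicle without agonist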
# GPR7 antag cf = GPR7 receptor antagonists, confirmation, cell-based, fluorescence, single concentration; shares compounds with GPR7 antag; GPR7-expressing cells, calcium fluorescence antagonist mode; inhibition, % at 4.4 µM; hit rate 52% among 2,400; in the data active = inhibition above about 24%;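 also: stimulated with the GPR7 agonist NPW; 0% = agonist plus vehicle and 100% = vehicle alone without agonist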
# MCHR1 antag = MCHR1 antagonists in cells, counter-screen for GPR7 antagonist project, cell-based, fluorescence, human; shares compounds with GPR7 antag; MCHR1-expressing cells, fluorescence antagonist assay; inhibition, % at 4.4 µM; hit rate 62% among 2,400; in the data active = inhibition above about 22%;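 also: 0% = vehicle with agonist and 100% = vehicle without agonist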
# * hit, by the source's call; / = not tested or not shown.
SMILES,TRPN1 ag,OX1R antag-1,TRPML3 agonist,CHO parental Ca,OX1R antag-2,GPR7 antag,GPR7 antag cf,MCHR1 antag
CC(C)Cc1cc(C(=O)N2CCCC(CO)(Cc3ccc(F)cc3F)C2)n[nH]1 (stereo unspecified),/,-29,/,-29,10,/,/,8
COc1ccc(N(CC(=O)NCc2ccc(Cl)cc2)S(=O)(=O)c2ccccc2[N+](=O)[O-])c(OC)c1,6,-4,5,-13,26,37*,34*,38*
O=C(Cc1cccs1)N(Cc1ccco1)C1(C(=O)NC2CCCCC2)CCCCC1,0,-32,0,-2,15,44*,47*,52*
COc1cc(C)ccc1Oc1ncnc(N)c1[N+](=O)[O-],/,-11,/,3,14,51*,-6,-6
CCC(NC(=O)c1[nH]c(C)c(C(C)=O)c1C)c1ccc(Br)cc1 (stereo unspecified),/,-4,/,-18,7,29*,-7,10
Cc1ccc(SC[C@H](Cc2ccccc2)N2CC[C@@H](NC(=O)OCc3ccccc3)CCC2=O)cc1,/,-23,/,-28,37,-4,/,/
CCOc1ncccc1C(=O)NCCCSc1ccccc1,/,-14,/,-19,24,-9,/,/
Cc1cc(C)cc(NC2=C(N)C(=O)c3ccccc3C2=O)c1,/,-9,/,-11,12,-15,/,/
O=C(Nc1ccc(Cl)cc1)Nc1csc([N+](=O)[O-])c1,22*,65*,15*,65*,83*,24*,57*,67*
O=[N+]([O-])c1ccc(NC(=S)NCc2ccc(F)cc2)cc1,/,-22,/,74*,27,40*,59*,71*
Cc1cc2c(cc(C(=O)N3CCC(C(=O)N4CCCC4)CC3)n2Cc2c(F)cccc2Cl)o1,0,-34,0,-3,2,27*,20,12
O=[N+]([O-])c1ccc(CN2CCC(Cc3ccccc3)CC2)cc1,/,/,/,/,/,26*,13,33*
N#Cc1cccc(NCC(=O)Nc2ccc3c(c2)OCCO3)c1,0,-11,1,-10,23,-8,/,/
CCN(CC)CCn1c2c(c(SCC(=O)Nc3cc(OC)cc(OC)c3)nc1=O)CCC2,/,-27,/,-17,6,/,/,/
CCCSc1nnc(CSc2nc3ccccc3s2)n1-c1ccccc1,-1,-13,0,-11,37,32*,10,50*
O=C(c1n[nH]c2ccccc12)N1CCN(c2ccc(F)cc2)CC1,3,-13,2,5,2,-8,/,/
Cc1cc(-n2c(=O)c(C#N)cc3c(=O)n4cccc(C)c4nc32)no1,2,-5,0,-4,36,-2,/,/
CCC(CC)c1nn2c(N)c(/C=C3\C=Nc4ccccc43)c(=O)nc2s1,0,-21,1,-15,45,-3,/,/
CN1C(=O)C(/C(N)=N/NC(=O)c2ccccc2)C2CC1(C)Oc1ccccc12 (stereo unspecified),0,-4,0,-3,12,99*,9,-3
Cc1cc(Cl)ccc1OCC(=O)N1CCCN(C(=O)COc2ccc(Cl)cc2C)CC1,-2,-16,0,-21,27,27*,12,20
O=C1c2ccccc2S(=O)(=O)c2cc(C(=O)N3CCC(C(=O)N4CCCCC4)CC3)ccc21,/,-15,/,-15,50,/,/,/
COc1ccc(NC(=O)N2CCNC(=O)C2CC(=O)Nc2ccc(F)cc2)cc1 (stereo unspecified),/,-8,/,-7,9,-13,/,/
CCC(C)(C)NC(=O)c1cc(S(=O)(=O)N2CCc3ccccc32)cn1C,/,-16,/,-1,8,21*,10,35*
COc1cc(C2C(C#N)=C(N)OC3=C2C(=O)CC(C)(C)C3)cc([N+](=O)[O-])c1O (stereo unspecified),0,-15,1,-12,27,-13,/,/
CC1CC(C)CN(CCCNC(=O)CN2C(=O)c3cccnc3Oc3ccc(Cl)cc32)C1 (stereo unspecified),/,-36,/,-19,16,8,/,/
SMILES,TRPN1 ag,OX1R antag-1,TRPML3 agonist,CHO parental Ca,OX1R antag-2,GPR7 antag,GPR7 antag cf,MCHR1 antag
COc1ccccc1C(=O)NC1CCN(C(=O)Nc2ccc(C)cc2)CC1,/,-1,/,-10,10,-5,/,/
CC(C)Cc1ccc(C(C)C(=O)Nc2cccnc2)cc1 (stereo unspecified),/,90*,/,69*,20,54*,46*,68*
COc1ccc(CC2(CO)CCN(Cc3nc(C(C)C)cs3)CC2)cc1,6,-28,3,-30,18,25*,8,40*
Cc1ccc(-n2nc(C)c(C(=O)Nc3cccc(C(=O)NC4CC4)c3)n2)c(C)c1,/,-12,/,-29,3,/,/,/
CCN(c1ccccc1)S(=O)(=O)c1ccc(C(=O)N(CCCN(C)C)c2nc3c(C)cccc3s2)cc1,/,-1,/,-4,7,29*,53*,52*
O=C(Cc1ccc(Cl)cc1)Nc1ccccc1N1CCN(C(=O)c2ccccc2)CC1,/,-9,/,-19,6,28*,36*,51*
COC(=O)c1ccc(NC(=O)CSc2ccc(-c3ccccn3)nn2)cc1,/,-23,/,-4,8,-2,/,/
Cc1c(=O)n(OCc2ccc(Cl)cc2)c2ccccc2[n+]1[O-],-2,-24,0,-5,21,9,/,/
Cc1cccc(N2CCN(C(=O)c3c(-c4ccccc4Cl)noc3C)CC2)c1C,/,-29,/,-14,28,20,/,/
COc1ccc(C)cc1N=Nc1ccc(O)c2ncccc12,0,/,0,/,/,-13,/,/
CCc1ccc(S(=O)(=O)N/N=C\c2cn(CC(N)=O)c3ccccc23)cc1,/,/,/,/,/,-15,/,/
CC(C)(C)c1ccc(OCCOc2ccc(C(C)(C)C)cc2NC=O)c(NC=O)c1,-1,41*,0,69*,29,19*,29*,72*
CC(=O)c1ccc(NC(=O)Nc2cccc(Cl)c2)cc1,4,35,4,38*,72*,29*,37*,67*
COc1ccc(Cl)cc1NC(=O)CN(C)C(=O)Cn1cnnn1,/,-15,/,-3,14,/,/,/
O=C(CC1Sc2ccccc2NC1=O)Nc1cccc(C(=O)O)c1 (stereo unspecified),-2,6,0,7,10,21*,-11,5

# Source: PubChem (The Scripps Research Institute Molecular Screening Center)
